The values that follow come from ChEMBL document CHEMBL3259780, “3-Substituted-N-(4-hydroxynaphthalen-1-yl)arylsulfonamides as a novel class of selective Mcl-1 inhibitors: structure-based design, synthesis, SAR, and biological evaluation” (J Med Chem, 2014).

Assay [1] deals with T1, Induced myeloid leukemia cell differentiation protein Mcl-1 (Homo sapiens, UniProt Q07820). The assay can be described thus: Binding affinity to His-tagged MCL1 (171 to 327) (unknown origin) expressed in Escherichia coli BL21(DE3) assessed as inhibition of MCL1-N-terminal biotin-labeled BIM BH3 peptide interaction after 30 mins by surface plasmon resonance analysis. In general terms: In SPR one partner is held on a chip, and binding of the other changes the refractive index at the surface.

For a further assay, the system named is MV4-11. The assay can be described thus: Cytotoxicity against human MV4-11 cells assessed as intracellular ATP level after 3 days by CellTiterGlo assay. The assay is classed as functional, cell-based. In outline: (§1)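 Cells in RPMI 1640 with 10% FBS, plated at 0.5 × 10^6 cells/well and exposed to a range of compound concentrations for 3 days. Viability is read as intracellular ATP by CellTiter-Glo luminescence. Growth is expressed as percent of DMSO-treated cells, and IC50 is obtained by nonlinear regression.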
Background: In ATP-based viability assays light output follows the ATP content of the culture.

Assay [2] relates to HL-60. In words: Induction of apoptosis in human HL60 cells after 20 hrs by annexin V-FITC and propidium iodide staining-based flow cytometric analysis. Format: functional, cell-based. In outline: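 HL-60 cells at 0.5 × 10^6 cells/well were exposed to compounds at several concentrations for 20 h, then washed in PBS and stained with annexin-V FITC plus PI. Flow cytometry was run within 1 h. Annexin+/PI− counts as early apoptosis and double positive as late. Some runs included a 1 h pretreatment with 100 μM Z-VAD-FMK.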

In assay [3] the test system is HL-60. In words: Cytotoxicity against human HL60 cells assessed as intracellular ATP level after 3 days by CellTiterGlo assay. Format: functional, cell-based. The essentials:
as §1

The target in assay [4] is T1, Induced myeloid leukemia cell differentiation protein Mcl-1. In words: Displacement of Flu-BID/FAM-BID from His-tagged MCL1 (171 to 327) (unknown origin) expressed in Escherichia coli BL21(DE3) after 3 hrs by fluorescence polarization assay. In general terms: Fluorescence polarisation rises when a labelled molecule tumbles more slowly, as on binding a larger partner.

The subject of the next assay is K562. The assay can be described thus: Cytotoxicity against human K562 cells assessed as intracellular ATP level after 3 days by CellTiterGlo assay. Format: functional, cell-based. In outline:
as §1

In the next assay the target is Bcl-2-like protein 1 (Homo sapiens, UniProt Q07817). In words: Displacement of Flu-BID/FAM-BID from His-tagged BCLX-L (1 to 209) (unknown origin) expressed in Escherichia coli BL21(DE3) after 3 hrs by fluorescence polarization assay.
The target in assay [5] is T2, Apoptosis regulator Bcl-2 (Homo sapiens, UniProt P10415). In words: Displacement of Flu-BID/FAM-BID from His-tagged BCL2 (1 to 202) (unknown origin) expressed in Escherichia coli BL21(DE3) after 3 hrs by fluorescence polarization assay.
Assay [6] addresses T2, Apoptosis regulator Bcl-2. The assay can be described thus: Inhibition of BCL2 (unknown origin) overexpressed in E-mu-myc transgenic mouse lymphoma cells assessed as induction of cell death after 15 to 18 hrs by flow cytometric analysis. Format: cell-based. The essentials: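 Eμ-myc transgenic mouse lymphoma cells retrovirally transduced to overexpress Mcl-1 or Bcl-2, seeded at 0.5 × 10^6 cells/well. Cells were treated at varying concentrations for 15–18 h and stained with violet LIVE/DEAD fixable dead-cell dye. Percent stained (dead) cells was measured by flow cytometry. Means ± SEM from 3–7 independent experiments.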

For a further assay, the species on record is Homo sapiens. In words: Selectivity ratio of Ki for His-tagged BCL2 (1 to 202) (unknown origin) to Ki for His-tagged MCL1 (171 to 327) (unknown origin). In outline: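 Buffer 100 mM potassium phosphate pH 7.5 with bovine gamma globulin, azide and 0.01% Triton X-100; 3 h at room temperature. IC50 fitted, then converted to Ki.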

Calls of active or inactive are those of the source. The calls are words filed in the database; no cut-off is given here.

T1 sequence (Q07820 whole entry): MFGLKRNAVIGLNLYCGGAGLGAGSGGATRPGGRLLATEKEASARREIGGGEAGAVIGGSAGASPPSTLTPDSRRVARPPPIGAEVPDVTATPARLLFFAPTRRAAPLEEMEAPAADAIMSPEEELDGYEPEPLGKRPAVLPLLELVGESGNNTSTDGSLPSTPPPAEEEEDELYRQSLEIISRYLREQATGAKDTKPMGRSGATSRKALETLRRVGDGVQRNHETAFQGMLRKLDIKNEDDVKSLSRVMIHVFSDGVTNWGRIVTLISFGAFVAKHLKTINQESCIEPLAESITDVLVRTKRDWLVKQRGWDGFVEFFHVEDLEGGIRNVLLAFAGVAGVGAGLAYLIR
T2 sequence (P10415 whole entry): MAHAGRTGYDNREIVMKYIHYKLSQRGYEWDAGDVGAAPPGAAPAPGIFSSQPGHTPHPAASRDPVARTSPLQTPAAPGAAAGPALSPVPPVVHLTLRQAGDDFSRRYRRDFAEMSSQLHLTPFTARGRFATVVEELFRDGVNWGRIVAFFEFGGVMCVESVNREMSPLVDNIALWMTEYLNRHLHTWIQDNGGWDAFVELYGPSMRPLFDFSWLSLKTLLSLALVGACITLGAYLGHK
Bcl-2-like protein 1, sequence (Q07817 whole entry): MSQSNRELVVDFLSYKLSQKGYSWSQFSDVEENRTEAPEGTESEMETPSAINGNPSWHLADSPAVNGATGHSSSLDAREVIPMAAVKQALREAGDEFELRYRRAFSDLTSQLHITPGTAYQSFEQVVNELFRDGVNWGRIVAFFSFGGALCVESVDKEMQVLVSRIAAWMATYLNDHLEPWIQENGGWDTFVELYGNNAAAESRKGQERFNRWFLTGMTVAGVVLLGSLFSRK

`CC(C)(C)c1ccc(S(=O)(=O)Nc2cc(SCC(=O)O)c(O)c3ccccc23)cc1`: in [1], the half-maximal inhibitory concentration (IC50) stood at 8.73 µM.
As for `O=S(=O)(Nc1cc(SCc2nnn[nH]2)c(O)c2ccccc12)c1ccc(Oc2ccccc2)cc1`, the Activity entry in the assay with MV4-11, in the assay on HL-60 [2], in the assay on HL-60 [3] and in the assay with K562 was “Dose-dependent effect” each time. The molecule further came in with a Ki in [4] of 0.21 µM.
Consider `O=C(O)CSc1cc(NS(=O)(=O)c2ccc(-c3ccccc3)cc2)c2ccccc2c1O`, for which the Ki stood at 8.05 µM on Bcl-2-like protein 1 and 8.82 µM in assay [5]. Further, the Activity entry in the assay with MV4-11, with HL-60 [3] and in the assay with K562 was “Dose-dependent effect” each time. Moreover, in assay [1], the concentration for half-maximal inhibition (IC50) is 2.03 µM.
Consider `O=C(O)CSc1cc(NS(=O)(=O)c2ccccc2Br)c2ccccc2c1O`, for which the concentration for half-maximal inhibition (IC50) in [1] turned out to be 6.18 µM.
Turning to `O=C(O)CSc1cc(NS(=O)(=O)c2ccccc2-c2ccccc2)c2ccccc2c1O`, the Ki came out at 48.2 µM at Bcl-2-like protein 1 and 23.8 µM in [5]. Moreover, the 50% inhibitory concentration (IC50) in [1] is 9.9 µM.
On to `COC(=O)CSc1cc(NS(=O)(=O)c2ccc(Br)cc2)c2ccccc2c1OC`, for which the Activity result with MV4-11, with HL-60 [3] and with K562 was “Dose-dependent effect” each time. The IC50 in the assay with MV4-11 (MV4-11, 72 h) was greater than 50 µM; in assay [1], greater than 100 µM; with HL-60 [3] (HL-60, 72 h), greater than 50 µM; in the assay on K562 (K562, 72 h), greater than 50 µM. Also, the inhibition entry in assay [6] is “inactive”. In [4], this molecule came in with an inhibitory constant (Ki) greater than 27 µM.
As for `O=S(=O)(Nc1cc(SCc2nnn[nH]2)c(O)c2ccccc12)c1ccc(Br)cc1`, the Activity result in the assay with MV4-11, in the assay on HL-60 [3] and with K562 was “Dose-dependent effect” in each case. In addition, the IC50 in [1] amounted to 1.5 µM. Also, the affinity in assay [4], expressed as Ki, was 1.01 µM.
The molecule `COc1c(I)cc(C=O)c2ccccc12` registered a Ki on Bcl-2-like protein 1 greater than 15 µM. In addition, the Ratio Ki in the assay listed under Homo sapiens was 16.
Take `O=C(O)CSc1cc(NS(=O)(=O)Cc2ccc(Cl)cc2)c2ccccc2c1O`: the IC50 in [1] came out at 9.59 µM.
Consider `O=C(O)CCSc1cc(NS(=O)(=O)c2cccc3ccccc23)c2ccccc2c1O`, for which, in [1], the IC50 stood at 64.9 µM. Also, in assay [4], the Ki was greater than 27 µM.
For the molecule `O=S(=O)(Nc1cc(CCCCO)c(O)c2ccccc12)c1ccc(Br)cc1`, in assay [1], the IC50 amounted to 19.7 µM.
For `O=C(O)CSc1cc(NS(=O)(=O)c2ccc(-c3ccc(F)cc3F)cc2)c2ccccc2c1O`, the IC50 in assay [1] is 0.92 µM. This molecule also displayed a Ki in [4] of 0.24 µM.
As for `O=C(O)CSc1cc(NS(=O)(=O)c2ccc(F)cc2)c2ccccc2c1O`, the IC50 in assay [1] was 5.01 µM.
The same measure, in the same setting: as for `CC(C)c1ccc(S(=O)(=O)Nc2cc(SCC(=O)O)c(O)c3ccccc23)cc1`, the figure is 4 µM.
For `O=C(O)CSc1cc(NS(=O)(=O)c2ccc(Br)cc2)c2ccccc2c1O`, the figures for the Ki (at Bcl-2-like protein 1; in assay [5]) were 33 µM and 23.8 µM, respectively. In addition, the Activity result with MV4-11, in the assay with HL-60 [3] and with K562 was “Dose-dependent effect” each time. For the same molecule, the IC50 in [1] turned out to be 2.4 µM.
As for `COC(=O)CSc1cc(NS(=O)(=O)c2ccc(Br)cc2)c2ccccc2c1O`, the Activity result in the assay with MV4-11, with HL-60 [3] and with K562 was “Dose-dependent effect” in each case. Moreover, in [1], the IC50 was 14.9 µM.
Turning to `O=C(O)CSc1cc(NS(=O)(=O)c2cc3ccccc3s2)c2ccccc2c1O`, the IC50 in assay [1] is 7.5 µM.
Consider `O=S(=O)(Nc1ccc(O)c2ccccc12)c1ccccc1`, for which, in [4], the Ki is greater than 27 µM.
Turning to `COc1c(SCC(=O)O)cc(NS(=O)(=O)c2cccc(-c3ccccc3)c2)c2ccccc12`, the IC50 in [1] was found to be 58.4 µM. In addition, the affinity in [4] corresponds to a Ki of 24.2 µM.
For `COc1c(SCC(N)=O)cc(NS(=O)(=O)c2ccc(Br)cc2)c2ccccc12` the same measures were greater than 100 µM and greater than 27 µM.
Taken in the same sequence, the figures for `O=C(O)CSc1cc(NS(=O)(=O)N2CCN(c3ccccc3)CC2)c2ccccc2c1O` were 16.2 µM and 2.22 µM.
For the molecule `O=C(O)CCSc1cc(NS(=O)(=O)c2ccc3ccccc3c2)c2ccccc2c1O`, in assay [1], the IC50 was found to be 5.03 µM.
Consider `O=C(O)CSc1cc(NS(=O)(=O)c2ccc(Oc3ccc(F)cc3)cc2)c2ccccc2c1O`, for which, in assay [1], the IC50 was 0.9 µM. The molecule further had a Ki in [4] of 0.29 µM.
For the molecule `O=C(O)CSc1cc(NS(=O)(=O)c2ccccc2)c2ccccc2c1O`, the half-inhibitory concentration (IC50) in [1] was determined as 12.6 µM.
`CCc1ccc(S(=O)(=O)Nc2cc(SCC(=O)O)c(O)c3ccccc23)cc1`: the IC50 in [1] turned out to be 8.68 µM.
The same measure, in the same setting: as for `O=C(O)CSc1cc(NS(=O)(=O)c2cccc(Br)c2)c2ccccc2c1O`, the figure is 9.68 µM.
Regarding `COc1ccc(S(=O)(=O)Nc2cc(SCC(=O)O)c(O)c3ccccc23)cc1`, the IC50 in assay [1] came out at 7.17 µM. In addition, in assay [4], the Ki worked out at 9.31 µM.
`CCCCSc1cc(NS(=O)(=O)c2ccc(Br)cc2)c2ccccc2c1O` registered a Ki in assay [4] greater than 27 µM.
In the case of `CS(=O)(=O)Nc1cc(SCC(=O)O)c(O)c2ccccc12`, in assay [1], the IC50 is greater than 100 µM. In assay [4], this molecule returned a Ki of 74.9 µM.
Taken in the same sequence, the figures for `COc1c(CCCCO)cc(NS(=O)(=O)c2ccc(Br)cc2)c2ccccc12` were greater than 100 µM and greater than 27 µM.
For `O=S(=O)(Nc1cc(CCCO)c(O)c2ccccc12)c1ccc(Br)cc1` the same measures were 11 µM and 3.79 µM.
Take `O=C(O)CSc1cc(NS(=O)(=O)c2cccc(-c3ccccc3)c2)c2ccccc2c1O`: the figures for the Ki (at Bcl-2-like protein 1; in assay [5]) were 15.1 µM and 7.85 µM, respectively. Further, the Activity result in the assay with MV4-11, in the assay with HL-60 [3] and in the assay on K562 was “Dose-dependent effect” in each case. Besides, the IC50 in assay [1] came out at 2.31 µM.
`O=C(O)CSc1cc(NS(=O)(=O)c2ccc(Br)cc2)ccc1O`: the concentration for half-maximal inhibition (IC50) in assay [1] is greater than 100 µM. In assay [4], this molecule yielded a Ki of 283 µM.
With `O=C(O)CSc1cc(NC(=O)c2ccc(Br)cc2)c2ccccc2c1O`, in assay [1], the half-maximal inhibitory concentration (IC50) was 45.1 µM.
On to `O=C(O)CSc1cc(NS(=O)(=O)c2ccc(-c3ccc(Cl)cc3)cc2)c2ccccc2c1O`, for which the Activity entry with MV4-11, with HL-60 [3] and in the assay with K562 was “Dose-dependent effect” in each case. In addition, in assay [6], the inhibition entry is “inactive”. In addition, the IC50 in assay [1] is 0.88 µM. In assay [5], this molecule showed an inhibitory constant (Ki) of 6.11 µM.
For the molecule `O=C(O)CSc1cc(NC(=O)Cc2ccccc2)c2ccccc2c1O`, the 50% inhibitory concentration (IC50) in assay [1] amounted to 63.8 µM. In [4], the Ki came to 59.4 µM.
For the molecule `O=C(O)CSc1cc(NS(=O)(=O)c2ccc(Cl)cc2)c2ccccc2c1O`, in assay [1], the IC50 came out at 2.7 µM.
In the case of `COc1c(SCC(=O)O)cc(NS(=O)(=O)c2ccc(-c3ccccc3)cc2)c2ccccc12`, the IC50 in assay [1] is greater than 100 µM. Besides, the affinity in assay [4] corresponds to a Ki of 20 µM.
Take `NC(=O)CSc1cc(NS(=O)(=O)c2ccc(Br)cc2)c2ccccc2c1O`: the IC50 in assay [1] was 3.87 µM.
With `O=C(O)CSc1cc(CNS(=O)(=O)c2ccccc2)c2ccccc2c1O`, the IC50 in [1] was found to be 30.2 µM. Affinity in [4] was put at a Ki of 64.8 µM.
As for `CC(=O)Oc1c(SCC(=O)O)cc(NS(=O)(=O)c2ccc(Br)cc2)c2ccccc12`, in assay [1], the IC50 came to 26.8 µM. In assay [4], this molecule showed a Ki of 34 µM.

In general, IC50 refers to the concentration that inhibits the measured activity by half. The Ki is a measure of affinity in units of concentration, obtained from inhibition or displacement.
